According to ChEMBL document CHEMBL1158835, “Hirsutane sesquiterpenes from the fungus Lentinus connatus BCC 8996” (J Nat Prod, 2005):
≈ marks a conversion by molar mass, not a printed value.

How the values were obtained:
KB = experiment: Cytotoxicity against human KB cells by SRB assay; type: functional, cell-based
Method in brief: (§1)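 Colorimetric (Skehan) cytotoxicity assay on KB human epidermoid carcinoma, BC human breast cancer, NCI-H187 human small cell lung cancer, and Vero African green monkey kidney […] cells. Ellipticine served as the reference substance. Activity is expressed as IC50.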

Plasmodium falciparum = experiment: Antimalarial activity against multidrug-resistant Plasmodium falciparum K1 after 42 hrs by [3H]hypoxanthine uptake; type: functional, organism-based
Method in brief: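 Microculture radioisotope method following Desjardins; growth of multidrug-resistant K1 parasites read as in vitro [3H]-hypoxanthine uptake. IC50 = concentration giving 50% reduction in parasite growth. Dihydroartemisinin run as standard.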

NCI-H187 = experiment: Cytotoxicity against human NCI-H187 cells by SRB assay; type: functional, cell-based; method in brief: as §1
Vero = experiment: Cytotoxicity against african green monkey Vero cells by SRB assay; type: cell-based; settings: Chlorocebus sabaeus; method in brief: as §1
[1] = Cytotoxicity against human BC cells by SRB assay; type: functional, cell-based; method in brief: as §1

Row | SMILES | IC50 (KB) [µg/mL] | IC50 (Plasmodium falciparum) [µg/mL] | IC50 (NCI-H187) [µg/mL] | IC50 (Vero) [µg/mL] | IC50 [1] [µg/mL]
1 | COc1ccc2c(c1)C(=O)CC(C)(C)O2 | > 20 | > 20 | > 20 | > 50 | > 20
2 | C[C@H]1[C@@H](O)O[C@@H]2O[C@@]3(C)CC[C@H]4[C@H](C)CC[C@@H]1[C@@]24OO3 [ARTENIMOL] | – | 0.0018 (≈ 0.00633 µM) | – | – | –
3 | CC1=C(O)C(=O)[C@]2(O)C[C@H]3CC(C)(C)[C@H](O)[C@H]3[C@]12C [CONNATUSIN A] | > 20 | > 20 | > 20 | > 50 | > 20
4 | CC1(C)C[C@@H]2CC3=CC(=O)[C@@](O)(CO)[C@@]3(C)[C@@H]2[C@H]1O [CONNATUSIN B] | > 20 | > 20 | > 20 | > 50 | > 20
5 | Cc1c2ccncc2c(C)c2c1[nH]c1ccccc12 [ELLIPTECINE] | 0.21 (≈ 0.853 µM) | – | 0.32 (≈ 1.3 µM) | – | 0.27 (≈ 1.1 µM)
6 | C=C1[C@@H](O)[C@H]2O[C@]23C[C@H]2CC(C)(C)[C@H](O)[C@H]2[C@]13C [HYPNOPHILIN 1] | > 20 | 3.1 (≈ 12.4 µM) | 0.67 (≈ 2.68 µM) | 1.1 (≈ 4.39 µM) | > 20
7 | C=C1C(=O)[C@H]2O[C@]23C[C@H]2CC(C)(C)[C@H](O)[C@H]2[C@]13C [HYPNOPHILIN] | > 20 | > 20 | > 20 | > 50 | > 20
8 | CC(C)=C[C@@H](O)C1=CC(=O)[C@@H]2O[C@@H]2C1=O [PANEPOXYDIONE] | 0.8 (≈ 3.84 µM) | 2.1 (≈ 10.1 µM) | 0.22 (≈ 1.06 µM) | 0.2 (≈ 0.961 µM) | 0.8 (≈ 3.84 µM)
9 | CC(C)=C[C@H](O)C1=C[C@@H](O)[C@@H]2O[C@@H]2C1=O [PANEPOXYDONE] | 1.9 (≈ 9.04 µM) | 3.4 (≈ 16.2 µM) | 0.66 (≈ 3.14 µM) | 0.9 (≈ 4.28 µM) | 2.9 (≈ 13.8 µM)
